Data: ChEMBL document CHEMBL3758120, “Synthesis and Mechanism Studies of 1,3-Benzoazolyl Substituted Pyrrolo[2,3-b]pyrazine Derivatives as Nonintercalative Topoisomerase II Catalytic Inhibitors” (J Med Chem, 2016)
Calls of active or inactive are those of the source. The calls are words filed in the database; no cut-off is given here.

How the values were obtained:
[1] = molecular target: T1, DNA topoisomerase 2-alpha (Homo sapiens, UniProt P11388); experiment: Inhibition of purified human topoisomerase 2-mediated relaxation of supercoiled pBR322 DNA at 20 uM incubated for 30 mins by agarose gel electrophoresis
T1 sequence (P11388 whole entry): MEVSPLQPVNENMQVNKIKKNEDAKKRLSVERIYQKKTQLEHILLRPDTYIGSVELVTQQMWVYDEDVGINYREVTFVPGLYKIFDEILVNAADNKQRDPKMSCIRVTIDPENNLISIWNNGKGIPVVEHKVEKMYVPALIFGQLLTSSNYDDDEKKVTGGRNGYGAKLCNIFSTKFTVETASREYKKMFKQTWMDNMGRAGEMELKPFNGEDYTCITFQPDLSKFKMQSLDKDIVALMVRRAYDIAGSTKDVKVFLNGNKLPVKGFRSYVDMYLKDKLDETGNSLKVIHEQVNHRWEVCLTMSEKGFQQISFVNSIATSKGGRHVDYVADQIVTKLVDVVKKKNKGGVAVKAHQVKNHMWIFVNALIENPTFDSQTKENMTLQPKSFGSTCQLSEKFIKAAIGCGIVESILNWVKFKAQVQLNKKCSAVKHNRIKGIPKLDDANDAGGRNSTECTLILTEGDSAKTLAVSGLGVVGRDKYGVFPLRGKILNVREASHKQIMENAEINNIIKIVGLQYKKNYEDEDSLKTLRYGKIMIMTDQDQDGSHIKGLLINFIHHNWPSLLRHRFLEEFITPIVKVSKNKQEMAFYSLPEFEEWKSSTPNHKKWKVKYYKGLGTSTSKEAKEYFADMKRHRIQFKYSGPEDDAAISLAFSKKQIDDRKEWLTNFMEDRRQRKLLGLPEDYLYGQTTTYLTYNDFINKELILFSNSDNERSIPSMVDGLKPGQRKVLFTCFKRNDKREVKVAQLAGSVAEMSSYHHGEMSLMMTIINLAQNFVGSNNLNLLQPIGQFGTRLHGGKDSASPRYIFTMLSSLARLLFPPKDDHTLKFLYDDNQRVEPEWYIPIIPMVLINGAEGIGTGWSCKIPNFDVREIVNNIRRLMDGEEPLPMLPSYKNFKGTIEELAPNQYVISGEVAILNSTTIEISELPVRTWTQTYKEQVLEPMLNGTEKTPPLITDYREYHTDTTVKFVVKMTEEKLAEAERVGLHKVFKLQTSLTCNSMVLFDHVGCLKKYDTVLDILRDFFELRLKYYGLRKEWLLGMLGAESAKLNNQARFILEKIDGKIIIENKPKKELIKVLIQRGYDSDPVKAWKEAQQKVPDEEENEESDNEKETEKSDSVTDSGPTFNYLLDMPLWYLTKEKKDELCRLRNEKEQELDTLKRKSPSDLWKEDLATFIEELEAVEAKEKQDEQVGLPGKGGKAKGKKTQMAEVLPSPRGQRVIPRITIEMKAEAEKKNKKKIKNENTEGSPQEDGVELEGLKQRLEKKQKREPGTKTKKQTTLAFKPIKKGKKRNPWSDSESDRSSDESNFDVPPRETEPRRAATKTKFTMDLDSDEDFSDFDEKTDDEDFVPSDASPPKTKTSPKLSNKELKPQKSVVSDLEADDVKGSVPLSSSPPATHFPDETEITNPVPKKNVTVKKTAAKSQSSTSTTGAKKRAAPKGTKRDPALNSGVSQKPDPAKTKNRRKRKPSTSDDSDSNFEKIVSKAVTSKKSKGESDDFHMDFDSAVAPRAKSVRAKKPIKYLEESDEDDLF
Procedure, shortened: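 Reactions contained 0.2 μg supercoiled pBR322 in 50 mM Tris-HCl pH 8.0, 150 mM NaCl, 10 mM MgCl2, 0.5 mM DTT, 30 μg/ml BSA, normally 2 mM ATP (1, 2 or 4 mM in ATP-competition runs). Started with 1 U human Topo II, 30 min at 37 °C, stopped with sarcosyl buffer, run on 1% agarose 1.5 h at 75 V, gel-stained and imaged under UV.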

HeLa = experiment: Antiproliferative activity against human HeLa cells after 48 hrs by MTT assay; format: functional, cell-based
Procedure, shortened: (§1)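 Cells seeded at 5000 per well and left overnight, then exposed to increasing concentrations (0-50 μM) for 48 h. […] HL-60/MX2 is a mitoxantrone-selected HL-60 derivative with reduced Topo IIα/β.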

[2] = Antiproliferative activity against human MDA-MB-201 cells after 48 hrs by MTT assay; format: functional, cell-based; procedure, shortened: as §1
A549 = experiment: Antiproliferative activity against human A549 cells after 48 hrs by MTT assay; format: functional, cell-based; details: A549, 48 h; procedure, shortened: as §1
K562 = experiment: Antiproliferative activity against human K562 cells after 48 hrs by MTT assay; format: functional, cell-based; details: K562, 48 h; procedure, shortened: as §1
Raji = experiment: Antiproliferative activity against human Raji cells after 48 hrs by MTT assay; format: functional, cell-based; procedure, shortened: as §1
[3] = Antiproliferative activity against human HL60 cells after 48 hrs by MTT assay; format: functional, cell-based; details: HL-60, 48 h; procedure, shortened: as §1
[4] = Antiproliferative activity against human HL60/MX2 cells after 48 hrs by MTT assay; format: functional, cell-based; details: HL60/MX2, 48 h; procedure, shortened: as §1
HL-60 = experiment: Resistance index, ratio of IC50 for human HL60/MX2 cells to IC50 for HL60 cells; format: functional
Procedure, shortened: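 Resistance index calculated as MTT-derived IC50 (48 h exposure, 0-50 μM, A570 readout) in HL-60/MX2 divided by IC50 in parental HL-60.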

HEK293 = experiment: Cytotoxicity against HEK293 cells after 48 hrs by MTT assay; format: cell-based; details: Homo sapiens, HEK293, 48 h
[5] = molecular target: T1, DNA topoisomerase 2-alpha; details: HL-60, 10 uM
[6] = molecular target: T1, DNA topoisomerase 2-alpha; details: 100 uM
[7] = molecular target: T2, DNA topoisomerase 1 (Homo sapiens) (UniProt P11387); details: 0.6 to 5 uM
T2 sequence (whole entry): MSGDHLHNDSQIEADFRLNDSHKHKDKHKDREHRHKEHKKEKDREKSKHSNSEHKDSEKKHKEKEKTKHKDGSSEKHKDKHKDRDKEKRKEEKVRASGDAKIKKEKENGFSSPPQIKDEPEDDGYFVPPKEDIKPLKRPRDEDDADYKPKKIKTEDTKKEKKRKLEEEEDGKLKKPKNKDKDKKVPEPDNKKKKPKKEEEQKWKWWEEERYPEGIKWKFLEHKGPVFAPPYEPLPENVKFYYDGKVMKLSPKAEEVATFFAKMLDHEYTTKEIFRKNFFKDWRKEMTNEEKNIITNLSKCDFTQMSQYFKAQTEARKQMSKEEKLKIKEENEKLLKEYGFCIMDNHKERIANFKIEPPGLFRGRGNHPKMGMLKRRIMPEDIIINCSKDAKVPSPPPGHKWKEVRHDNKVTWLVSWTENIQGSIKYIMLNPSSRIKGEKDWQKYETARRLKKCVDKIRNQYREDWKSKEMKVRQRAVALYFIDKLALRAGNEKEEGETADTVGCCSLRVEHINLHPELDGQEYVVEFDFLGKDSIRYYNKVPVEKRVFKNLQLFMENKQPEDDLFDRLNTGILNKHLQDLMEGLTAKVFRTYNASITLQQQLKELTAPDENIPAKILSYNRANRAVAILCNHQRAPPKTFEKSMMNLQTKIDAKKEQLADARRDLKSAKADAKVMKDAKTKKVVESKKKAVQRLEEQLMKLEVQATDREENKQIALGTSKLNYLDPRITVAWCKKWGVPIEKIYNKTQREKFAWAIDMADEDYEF

Escherichia coli = experiment: Binding affinity to Escherichia coli pBR322 DNA assessed as intercalation of pBR322 DNA at 0.1 to 100 uM by fluorescence based ethidium bromide displacement assay
Procedure, shortened: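 Increasing concentrations added to 20 nM pBR322 plasmid with 2.5 μM ethidium bromide in 10 mM HEPES pH 7.9, 100 mM KCl, 5 mM MgCl2, 0.1 mM EDTA. Fluorescence emission spectra recorded (excitation 510 nm, emission max 595 nm) at each concentration; mAMSA used as intercalating reference.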

SMILES | inhibition [1] | IC50 (HeLa) [µM] | IC50 [2] [µM] | IC50 (A549) [µM] | IC50 (K562) [nM] | IC50 (Raji) [nM] | IC50 [3] [nM] | IC50 [4] [µM] | Ratio IC50 (HL-60) | IC50 (HEK293) [nM] | inhibition [5] | inhibition [6] | inhibition [7] | inhibition (Escherichia coli)
COc1cc([C@@H]2c3cc4c(cc3[C@@H](O[C@@H]3O[C@@H]5CO[C@@H](C)O[C@H]5[C@H](O)[C@H]3O)[C@H]3COC(=O)[C@H]23)OCO4)cc(OC)c1O [ETOPOSIDE] | Active | 32.5 | 31.3 | 6.74 | 510 | 1680 | 160 | 9.02 | 56.4 | 690 | Active | Active | Active | –
COc1cc(NS(C)(=O)=O)ccc1Nc1c2ccccc2nc2ccccc12 | – | – | – | – | – | – | – | – | – | – | – | – | – | Active
